What was measured:
[1] = Antiproliferative activity against human HCT116 cells after 72 hrs by MTT assay; assay type: functional, cell-based; details: HCT-116, 72 h
Method in brief: (§1)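 Tumour cells were grown as monolayers in DMEM with 10 % FBS, 2 mM L-glutamine, penicillin and streptomycin at 37 °C under 5 % CO₂. Tenfold dilutions from 10^-8 to 10^-4 M were applied for 72 h, followed by MTT read at 570 nm. IC50 came from linear regression of percentage growth; at least two experiments, quadruplicate points.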

[2] = Antiproliferative activity against human MCF7 cells after 72 hrs by MTT assay; assay type: functional, cell-based; details: MCF7, 72 h; method in brief: as §1
[3] = Antiproliferative activity against human H460 cells after 72 hrs by MTT assay; assay type: functional, cell-based; details: NCI-H460, 72 h
Method in brief: as §1, with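 “CO₂. They were seeded at 3×10^4 cells/mL (HCT 116, H460) or 5×10^4 cells/mL (MCF-7).” for “CO₂.”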

[4] = Antiproliferative activity against human shGFP-fused HMLE cells after 72 hrs by MTT assay; assay type: cell-based
Method in brief: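 HMLE-shGFP cells were kept in a 1:1 mix of DMEM + 10 % FBS with insulin, hydrocortisone and HuMEC medium at 37 °C, 5 % CO₂. Agents were given as tenfold dilutions from 10^-8 to 10^-4 M for 72 h, then MTT absorbance was read at 570 nm. IC50 was interpolated by linear regression of percentage growth; at least two experiments, each point in quadruplicate.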

[5] = Binding affinity to duplex calf thymus DNA assessed as change in melting temperature at drug/DNA ratio of 0.5 by spectrophotometric analysis
Method in brief: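 Calf-thymus DNA at 20 μM was heated with or without compound at 10 or 20 μM (drug/base-pair ratio 0.5 or 1) in BPE buffer (6 mM Na₂HPO₄, 2 mM NaH₂PO₄, 1 mM EDTA, pH 7.1). A260 was read every minute from 20 to 100 °C, rising 1 °C per min, and ΔTm was derived.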

ΔTm [5] [°C]	Compound	IC50 ([1]; read-out: IC50) [µM]	IC50 ([1]; read-out: pIC50 (converted)) [µM]	IC50 ([2]; read-out: IC50) [µM]	IC50 ([2]; read-out: pIC50 (converted)) [µM]	IC50 ([3]; read-out: IC50) [µM]	IC50 ([3]; read-out: pIC50 (converted)) [µM]	IC50 [4] [µM]
	CCCCNc1ccc2c(NCCCC)c(C#N)c3nc4ccccc4n3c2c1	7	7	5	5	4	4	
	CCN(CC)c1ccc2c(N(CC)CC)c(C#N)c3nc4ccccc4n3c2c1	16	16	22	22	25	25	
0	CC1CN(c2ccc3cc(C#N)c4nc5ccccc5n4c3c2)CC(C)N1 (stereo unspecified)	0.3	0.3	0.6	0.6	0.5	0.5	0.2
	COc1cc([C@@H]2c3cc4c(cc3[C@@H](O[C@@H]3O[C@@H]5CO[C@@H](C)O[C@H]5[C@H](O)[C@H]3O)[C@H]3COC(=O)[C@H]23)OCO4)cc(OC)c1O [ETOPOSIDE]	5		1		0.1		0.4
0	CCCN(CCC)c1ccc2c(N(CCC)CCC)c(C#N)c3nc4ccccc4n3c2c1	14	14	21	21	29	29	
	CC(C)Nc1ccc2cc(C#N)c3nc4ccccc4n3c2c1	0.8	0.8	0.7	0.7	2	2	1
	CC(C)Nc1c(C#N)c2nc3ccccc3n2c2ccccc12	13	13	20	20	5	5	
	CC(C)Nc1ccc2c(NC(C)C)c(C#N)c3nc4ccccc4n3c2c1	≥ 10	10	7	7	21	21	
1.2	CNc1ccc2c(NC)c(C#N)c3nc4ccccc4n3c2c1	7	7	2	2	≥ 100	100	
	CC(C)CCNc1ccc2c(NCCC(C)C)c(C#N)c3nc4ccccc4n3c2c1	6	6	2	2	5	5	6
	CC(C)CCNc1c(C#N)c2nc3ccccc3n2c2ccccc12	5	5	4	4	2	2	
	CC(C)CCNc1ccc2cc(C#N)c3nc4ccccc4n3c2c1	3	3	2	2	4	4	3
	CC(C)CNc1ccc2c(NCC(C)C)c(C#N)c3nc4ccccc4n3c2c1	2	2	2	2	3	3	
	CCCCCN(CCCCC)c1ccc2c(N(CCCCC)CCCCC)c(C#N)c3nc4ccccc4n3c2c1	> 100	> 100	> 100	> 100	> 100	500	
0.5	N#Cc1c(N2CCOCC2)c2ccc(N3CCOCC3)cc2n2c1nc1ccccc12	11	11	9	8.99	18	18	
	CN1CCN(c2ccc3c(N4CCN(C)CC4)c(C#N)c4nc5ccccc5n4c3c2)CC1	2	2	3 to 4	3	3 to 4	4	
	CN1CCN(c2ccc3cc(C#N)c4nc5ccccc5n4c3c2)CC1	0.6	0.6	2	2	1	1	0.5
	CC1CN(c2ccc3c(N4CC(C)NC(C)C4)c(C#N)c4nc5ccccc5n4c3c2)CC(C)N1 (stereo unspecified)	0.4	0.4	1	1	0.8	0.8	0.2
	CN1CCN(c2c(C#N)c3nc4ccccc4n3c3ccccc23)CC1	3	3	3	3	4	4	
0.7	N#Cc1c(N2CCCCC2)c2ccc(N3CCCCC3)cc2n2c1nc1ccccc12	11	11	10	10	15	15	
	CCCCCCNc1ccc2c(NCCCCCC)c(C#N)c3nc4ccccc4n3c2c1	> 100	> 100	> 100	> 100	> 100	500	
	CCCCCCNc1c(C#N)c2nc3ccccc3n2c2ccccc12	4	4	3	3	2	2	
	CCCCCCNc1ccc2cc(C#N)c3nc4ccccc4n3c2c1	5	5	5	5	5	5	
	COc1cccc2c1C(=O)c1c(O)c3c(c(O)c1C2=O)C[C@@](O)(C(=O)CO)C[C@@H]3O[C@H]1C[C@H](N)[C@H](O)[C@H](C)O1 [DOXORUBICIN]					0.03		0.01
	CC1CN(c2c(C#N)c3nc4ccccc4n3c3ccccc23)CC(C)N1 (stereo unspecified)	3	3	6	6	4	4	3
